Source: PubChem (The Scripps Research Institute Molecular Screening Center)
NPY Y1 blocker: NPY-Y1 receptor antagonists, primary screen, cell-based. Neuropeptide Y receptor type 1 (Homo sapiens), P25929. HEK293-CNG Y1 cells, membrane potential fluorescence; NPY at EC95, then isoproterenol. inhibition, % at 3.6 µM. 200,000 tested, 1% active;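 active = inhibition above the campaign mean inhibition of all tested compounds plus 3 SD, cut at about 20% in these data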;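 also: 0% = DMSO wells given NPY plus isoproterenol and 100% = isoproterenol alone without NPY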
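Material: HEK293 cells co-expressing NPY Y1 receptor and cyclic-nucleotide gated channel. Timing: compound incubation 1 h at room temperature, readout 45 min post-stimulation. Signal: fluorescence, membrane potential probe.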
NPY2 pot ag: NPY-Y2 potentiators or agonists, primary screen, cell-based. cells expressing NPY-Y2, potentiator/agonist read-out. activation, % at 3.6 µM. 220,000 tested, 0.45% active. AID 1359, 2008; in the data active = activation above about 27%;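 also: cells stimulated with NPY near EC25 plus isoproterenol at EC100; 0% = vehicle plus submaximal agonist and 100% = vehicle plus saturating agonist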
Target sequence (P49146 whole entry, looked up): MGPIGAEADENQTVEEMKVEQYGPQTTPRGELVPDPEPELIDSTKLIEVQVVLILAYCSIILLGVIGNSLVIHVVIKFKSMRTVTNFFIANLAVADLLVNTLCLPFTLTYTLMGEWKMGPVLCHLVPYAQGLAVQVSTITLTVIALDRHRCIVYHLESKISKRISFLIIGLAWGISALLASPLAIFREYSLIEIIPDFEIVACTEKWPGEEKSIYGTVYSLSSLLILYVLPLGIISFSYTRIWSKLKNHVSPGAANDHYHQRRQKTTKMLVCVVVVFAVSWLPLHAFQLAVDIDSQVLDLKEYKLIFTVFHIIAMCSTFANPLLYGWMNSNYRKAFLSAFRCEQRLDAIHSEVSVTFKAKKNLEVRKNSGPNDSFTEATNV
NPY-Y1 PAM-ag: NPY-Y1 receptor potentiators or agonists, primary screen, cell-based | Neuropeptide Y receptor type 1 (Homo sapiens), P25929 | NPY-Y1 expressing cells, potentiator/agonist activation | activation, % at 3.6 µM | 220,000 tested, 0.37% active; in the data active = activation above about 33%, passing the limit was not always enough;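 also: cells stimulated with NPY at EC10 then isoproterenol at EC100; 0% = low agonist plus stimulus and 100% = saturating agonist plus stimulus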
NPY Y2 blocker: NPY-Y2 receptor antagonists, primary screen, cell-based. inhibition, % at 2.7 µM. NPY-Y2 expressing cells, antagonist mode. 140,000 tested, 0.99% active. AID 793, 2007; in the data active = inhibition above about 17%;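 also: 0% = vehicle with agonist challenge and 100% = reference antagonist with challenge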
NPY-Y1 antag ct: NPY-Y1 receptor antagonists, selectivity check, counter-screen for NPY-Y2 antagonist project, cell-based. shares compounds with NPY Y2 blocker. inhibition, % at 3.6 µM. 710 tested, 19% active. cell-based NPY-Y1 antagonism counterscreen; in the data active = inhibition above about 20%;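 also: cells challenged with NPY then isoproterenol with cAMP sensed through a CNG channel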
NPY-Y2 ant conf: NPY-Y2 receptor antagonists, retest of hits, confirmation, HEK293-CNG cells, membrane potential fluorescence, triplicate. shares compounds with NPY Y2 blocker. HEK293 NPY-Y2 CNG channel. inhibition, % at 2.8 µM. 710 tested, 32% active. AID 1257, 2008;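 active = mean inhibition of triplicate wells above the hit cutoff set in the primary screen, cut at about 17% in these data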;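 also: 0% = DMSO with NPY challenge and 100% = BIIE0246 high control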
An asterisk follows results filed as active; x = no result given; ! = not active in a repeat. This is a sample that favours compounds with a hit; in the whole collection about 1.8% have one here.

SMILES	NPY Y1 blocker	NPY2 pot ag	NPY-Y1 PAM-ag	NPY Y2 blocker	NPY-Y1 antag ct	NPY-Y2 ant conf
c1ccc2c(N3CCCCC3)nc(N3CCCCC3)nc2c1	-0.1	-16.4	-7.2	23.1*	4.6	1.5
CS(=O)(=O)c1nc(-c2ccc(Br)cc2)cc(-c2ccccc2)c1C#N	2.0	6.9	13.6	5.2	x	x
Cc1cc(C)c(OCC(O)CNC(C)(C)C)c(C)c1 (stereo not given)	-9.3	87.2*	83.6*	x	x	x
CCC(C)(C)n1nnnc1C(c1ccc2ncccc2c1)N1CCCC(C)C1 (stereo not given)	19.1	-0.5	-10.9	17.9*	11.3	9.6
Nc1ccc2c(c1)C(=O)C(=O)c1ccccc1-2	9.0	-3.1	-8.5	48.0*	17.2	34.6*
CCn1nc(C(=O)Nc2cccc3ccccc23)c(Cl)c1Cl	15.2	-18.5	-33.7	18.1*	11.3	11.0
CNC(=S)N/N=C/c1ccccc1Cl	4.2	-2.5	-16.0	19.2*	2.3	1.2
COC(=O)c1ccc(C(=O)OC)c(-n2c(=O)c3ccccc3c3ccccc3c2=O)c1	-0.3	11.5	22.5	18.7*	7.6	15.6
CCCCNC(=O)c1onc(CSc2ccc(F)c(F)c2)c1C(=O)O	13.6	-19.1	-8.6	22.9*	13.7	11.7
CC1(C)C([N+](=O)[O-])C(c2ccc(F)cc2)NC(c2ccc(F)cc2)C1[N+](=O)[O-] (stereo not given)	x	-14.4	-9.2	x	x	x
O=C(COc1cccnc1[N+](=O)[O-])c1ccc(Cl)s1	x	-21.7	7.8	x	x	x
O=C(Nc1c(C(=O)O)oc2ccc(Br)cc12)c1ccccc1	-2.9	9.6	17.4	1.5	x	x
CC(=O)N(CCC1(C(C)C)CCOC(C)(C)C1)C(C)c1cccs1 (stereo not given)	x	5.0	17.7	x	x	x
O=C(/C=C/c1ccc(Br)cc1)N1CCN(c2cccc(C(F)(F)F)c2)CC1	6.6	-11.8	-9.1	19.4*	24.0*	24.6*
Clc1ccc(OCCn2c(-c3ccco3)nc3ccccc32)cc1	19.1	-24.7	-43.8	30.7*	32.3*	12.4
COC(=O)c1sccc1NC(=S)N1CCN(c2ccccc2F)CC1	4.5	-15.7	-6.7	18.3*	12.6	11.5
CCOc1ccc(-n2c(N)c(-c3nc4ccccc4n3C)c3nc4ccccc4nc32)cc1	-1.1	-5.1	-0.1	0.1	x	x
COC(=O)[C@@]1(Cc2ccc(OC)cc2)[C@H]2c3cc(C(=O)N(C)C)n(C[C@H](O)CO)c3C[C@H]2CN1C(=O)c1ccccc1	-1.1	4.2	0.9	1.8	x	x
CC/C(=C\C1CCCCC1)C(NP(=O)(c1ccccc1)c1ccccc1)c1ccccc1 (stereo not given)	18.2	0.4	-20.3	23.0*	38.2*	34.4*
Cc1ccc(N2C(=O)c3ccccc3C2C(=O)c2cc(C)ccc2O)cc1 (stereo not given)	-1.8	17.8	8.5	27.4*	34.7*	37.6*
Cc1ccc(NC(=O)c2cc(N(C)C)ccc2[P+](=O)O)cc1	3.2	6.3	1.0	20.6*	5.3	-0.2
COc1ccc2cc3cc(C(=O)Nc4ccccc4N4CCN(C)CC4)oc3nc2c1	16.6	-0.9	-18.8	17.7*	6.5	16.2
CC(C)c1ccc(/C=C/C(=O)NC(=S)Nc2ccc(CN3CCOCC3)cc2)cc1	2.8	-7.0	-0.8	21.3*	25.1*	72.5*
C=CCN(CC(=O)Nc1c(C)cccc1CC)C(=O)SCCC	19.6	-13.6	-15.2	10.4	x	x
Cc1cc(C(=O)N2CCN(S(=O)(=O)c3ccccc3F)CC2)c(C)o1	-3.5	3.2	-9.1	x	x	x
CC(C)OCCCn1c(=N)c(C(N)=S)cc2c(=O)n3ccccc3nc21	-1.9	-2.9	0.8	-0.8	x	x
O=C(NC1CCCCCC1)c1ccc(S(=O)(=O)NCc2ccco2)cc1	17.1	-11.0	-13.7	20.5*	12.0	6.3
COc1ccc(-c2n[nH]c3c2C(c2ccc(OC)c(OC)c2)N(c2ccccc2)C3=O)cc1 (stereo not given)	12.9	-15.8	-53.4	27.4*	19.0	37.7*
COc1ccc(CN(C(=S)Nc2ccccc2)C2CC(=O)N(c3ccc(F)cc3)C2=O)cc1 (stereo not given)	-16.7	18.9	11.9	-3.0	x	x
O=C(Nc1cccnc1Cl)c1ccc(=O)oc1	x	7.6	-1.7	x	x	x
